Experimental data taken from ChEMBL document CHEMBL3297688, “New orally active dual enkephalinase inhibitors (DENKIs) for central and peripheral pain treatment” (J Med Chem, 2014).
Active and inactive are the calls of the source.

What was measured:
Mus musculus [1] = experiment: Antinociceptive activity in iv dosed CD1 mouse administered with EtOH/cremophor/water after 10 mins by hot plate test; format: functional
Mus musculus [2] = experiment: Antinociceptive activity in po dosed CD1 mouse after 45 mins by hot plate test; format: functional; conditions: 0.75 h
Mus musculus [3] = experiment: Antinociceptive activity in OF1 mouse acute central pain model at 10 mg/kg, iv administered with EtOH/Tween80/water after 10 mins by hot plate test relative to vehicle-treated control; format: functional
Outline: (§1)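 Male OF1 mice dosed iv in ethanol/Tween80/water (1/1/8). Jump latency on a 52 ± 1 °C hot plate (240 s cutoff) read 10 min after injection, expressed as mean % MPE ± SEM. n = 18–21 per group for dose–response, n = 8 for 10 mg/kg comparisons. ED50 taken from dose–response. ANOVA + Bonferroni.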

Mus musculus [4] = experiment: Antinociceptive activity in OF1 mouse persistent pain model assessed as reduction of formalin-induced paw licking at 50 mg/kg, po administered with EtOH/methyl cellulose in water 30 mins prior to formalin challenge measured after 1 to 5 mins relative to vehicle-treated control; format: functional; parameters: scale not given: the % may be the effect or the level left
Outline: (§2)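 Male OF1 mice gavaged with 50 mg/kg in ethanol/methylcellulose 0.5% in water (1.5/98.5), 30 or 90 min before a plantar sc injection of 5% formalin (20 μL in saline). Licking time recorded over 0–5 min (early phase). n = 5–7 per group. ANOVA + Bonferroni versus vehicle.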

Mus musculus [5] = experiment: Antinociceptive activity in OF1 mouse persistent pain model assessed as reduction of formalin-induced paw licking at 50 mg/kg, po administered with EtOH/methyl cellulose in water 90 mins prior to formalin challenge measured after 1 to 5 mins relative to vehicle-treated control; format: functional; parameters: scale not given: the % may be the effect or the level left; outline: as §2
Mus musculus [6] = experiment: Antinociceptive activity in OF1 mouse acute central pain model at 150 mg/kg, po administered with EtOH/PEG400/water after 20 mins by hot plate test relative to vehicle-treated control; format: functional
Outline: (§3)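 Oral gavage in male OF1 mice, vehicle EtOH/PEG400/H2O (10/40/50); 150 mg/kg for single-dose lines. Hot plate (52 ± 1 °C) jump latency read at 20, 40 and 60 min, 240 s cutoff, % MPE. […] ANOVA + Newman–Keuls or Bonferroni.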

Mus musculus [7] = experiment: Antinociceptive activity in OF1 mouse acute central pain model at 150 mg/kg, po administered with EtOH/PEG400/water after 40 mins by hot plate test relative to vehicle-treated control; format: functional; outline: as §3
Mus musculus [8] = experiment: Antinociceptive activity in OF1 mouse acute central pain model at 150 mg/kg, po administered with EtOH/PEG400/water after 60 mins by hot plate test relative to vehicle-treated control; format: functional; outline: as §3
Mus musculus [9] = experiment: Antinociceptive activity in OF1 mouse acute central pain model at 20 mg/kg, iv after 10 mins by hot plate test relative to vehicle-treated control; format: functional
Outline: (§4)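 Male OF1 mice, iv dosing in water/mannitol (50 mg/mL) vehicle. Hot plate at 52 ± 1 °C read 10 min post-injection. Jump latency with a 240 s cutoff, expressed as % MPE. n = 10 per group. ANOVA with Newman–Keuls or Bonferroni tests versus vehicle.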

Mus musculus [10] = experiment: Antinociceptive activity in OF1 mouse acute central pain model at 40 mg/kg, iv after 10 mins by hot plate test relative to vehicle-treated control; format: functional; outline: as §4
Mus musculus [11] = experiment: Antinociceptive activity in OF1 mouse acute central pain model at 60 mg/kg, iv after 10 mins by hot plate test relative to vehicle-treated control; format: functional; outline: as §4
Mus musculus [12] = experiment: Activity in OF1 mouse acute central pain model at 10 mg/kg, iv administered as single dose by hot plate test; format: functional, organism-based; parameters: dose 10 mg/kg
Mus musculus [13] = experiment: Activity in OF1 mouse acute central pain model at 150 mg/kg, po administered as single dose by hot plate test; format: functional, organism-based; parameters: dose 150 mg/kg
Outline: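 Hot plate at 52 ± 1 °C, male OF1 mice. Single oral dose of 150 mg/kg. Jump latency recorded with a 240 s cutoff and converted to % MPE against control latency.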

Mus musculus [14] = experiment: Antinociceptive activity in OF1 mouse acute central pain model at 10 mg/kg, iv after 10 mins by hot plate test relative to vehicle-treated control; format: functional
Mus musculus [15] = experiment: Antinociceptive activity in iv dosed OF1 mouse acute central pain model assessed as jump latency administered with water/mannitol after 10 mins by hot plate test relative to vehicle-treated control; format: functional; outline: as §4
Mus musculus [16] = experiment: Antinociceptive activity in OF1 mouse acute central pain model assessed as time duration of action at 40 mg/kg, iv administered with water/mannitol after 10 mins by hot plate test relative to vehicle-treated control; format: functional
Mus musculus [17] = experiment: Antinociceptive activity in iv dosed OF1 mouse acute central pain model assessed as jump latency administered with EtOH/Tween80/water after 10 mins by hot plate test relative to vehicle-treated control; format: functional; outline: as §1
Mus musculus [18] = experiment: Antinociceptive activity in OF1 mouse acute central pain model assessed as jump latency at 10 mg/kg, iv after 10 mins by hot plate test relative to vehicle-treated control in presence of naloxone; format: functional, organism-based; parameters: dose 10 mg/kg
Outline: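 Naloxone 0.5 mg/kg given sc before the test compound (10 mg/kg iv) in male OF1 mice. Hot plate (52 ± 1 °C) jump latency measured, 240 s cutoff. n = 7–10 per group. ANOVA followed by Bonferroni versus vehicle and versus drug alone.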

Mus musculus [19] = experiment: Antinociceptive activity in po dosed OF1 mouse acute central pain model administered with EtOH/PEG400/water after 20 mins by hot plate test relative to vehicle-treated control; format: functional; outline: as §3
Mus musculus [20] = experiment: Antinociceptive activity in OF1 mouse acute central pain model assessed as time duration of action at 150 mg/kg, po administered with EtOH/PEG400/water after 20 to 60 mins by hot plate test relative to vehicle-treated control; format: functional; outline: as §3
Rattus norvegicus [21] = experiment: Antinociceptive activity in iv dosed Sprague-Dawley rat acute centrospinal nociception model administered with EtOH/Tween80/water after 10 to 20 mins by tail flick test relative to vehicle-treated control; format: functional, organism-based; conditions: TDE = time-dependent effect
Rattus norvegicus [22] = experiment: Antinociceptive activity in Sprague-Dawley rat acute centrospinal nociception model at 100 mg/kg, po after 20 mins by tail flick test relative to vehicle-treated control; format: functional
Mus musculus [23] = experiment: Antiallodynic activity in OF1 mouse neuropathic pain model assessed as increase in partial sciatic nerve ligation-induced reduction of threshold for paw withdrawal at 25 mg/kg, po after 20 mins by von frey test relative to vehicle-treated control; format: functional; parameters: scale not given: the % may be the effect or the level left
Outline: (§5)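 Partial ligation of 33–50% of the sciatic nerve in male OF1 mice; sham mice operated without ligation. Tested days 10–20 post-surgery, before and 20 min after 25 mg/kg po. Mechanical threshold by von Frey filaments; thermal latency by plantar test (8–10 s baseline, 20 s cutoff, mean of three trials at 5 min intervals). Ipsilateral and contralateral paws tested. n = 6–9 per group.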

Mus musculus [24] = experiment: Antihyperalgesic activity in OF1 mouse neuropathic pain model assessed as increase in partial sciatic nerve ligation-induced reduction in thermal threshold at 25 mg/kg, po by plantar test relative to vehicle-treated control; format: functional, organism-based; parameters: dose 25 mg/kg; outline: as §5
Rattus norvegicus [25] = experiment: Prodrug activation in rat plasma at 200 mg, po after 30 mins by LC/MS/MS analysis; conditions: 0.5 h
Rattus norvegicus [26] = experiment: Antinociceptive activity in Sprague-Dawley rat acute centrospinal nociception model at 20 mg/kg, iv administered with EtOH/Tween80/water after 10 mins by tail flick test relative to vehicle-treated control

## CSCC[C@H](N)CSSC[C@@H](Cc1ccccc1)C(=O)N[C@@H](C)C(=O)OCc1ccccc1
Mus musculus [1]
  ED50: 3 mg/kg
Mus musculus [2]
  ED50: 410 mg/kg

## CCOC(=O)OC(C)OC(=O)CNC(=O)[C@@H](CSSC[C@@H](N)CC[S+](C)[O-])Cc1ccccc1.O=CO (stereo partly drawn)
Mus musculus [3]
  Activity: 30%
Mus musculus [4]
  Activity: 54%
Mus musculus [5]
  Activity: 41%

## CCC(=O)OC(OC(=O)CNC(=O)[C@@H](CSSC[C@@H](N)CCSC)Cc1ccccc1)C1CCCCC1 (stereo partly drawn)
Mus musculus [6]
  Activity: 8%
Mus musculus [7]
  Activity: 10%
Mus musculus [8]
  Activity: 12%

## CCOC(=O)COC(=O)[C@H](C)NC(=O)C(CSSC[C@@H](N)CCSC)Cc1ccsc1 (stereo partly drawn)
Mus musculus [9]
  Activity: 32%

## CCOC(=O)OC(C)OC(=O)[C@@H](NC(=O)[C@@H](CSSC[C@@H](N)CCSC)Cc1ccccc1)C(C)O (stereo partly drawn)
Mus musculus [9]
  Activity: 29%
Mus musculus [10]
  Activity: 61%
Mus musculus [11]
  Activity: 84%

## CSCC[C@H](N)CSSCC(Cc1ccsc1)C(=O)N[C@@H](C)C(=O)OCCS(C)(=O)=O (stereo partly drawn)
Mus musculus [9]
  Activity: 22%

## CCOC(=O)OC(OC(=O)CNC(=O)[C@@H](CSSC[C@@H](N)CCSC)Cc1ccccc1)C(C)C (stereo partly drawn)
Mus musculus [6]
  Activity: 46%
Mus musculus [7]
  Activity: 18%
Mus musculus [8]
  Activity: 0%

## CSCC[C@H](N)CSSCC(Cc1ccsc1)C(=O)N[C@@H](C)C(=O)O (stereo partly drawn)
Mus musculus [12]
  Activity: inactive
Mus musculus [13]
  Activity: inactive

## CSCC[C@H](N)CSSC[C@@H](Cc1ccccc1)C(=O)NCC(=O)O
Mus musculus [12]
  Activity: inactive
Mus musculus [13]
  Activity: inactive

## CSCC[C@H](N)CSSCC(Cc1ccsc1)C(=O)N[C@@H](C)C(=O)OC[C@H]1O[C@@H](O)[C@H](O)[C@@H](O)[C@@H]1O (stereo partly drawn)
Mus musculus [9]
  Activity: 10%

## CCOC(=O)OC(C)OC(=O)[C@H](C)NC(=O)C(CSSC[C@@H](N)CCSC)Cc1ccsc1 (stereo partly drawn)
Mus musculus [9]
  Activity: 44%

## CCOC(=O)OC(C)OC(=O)CNC(=O)[C@@H](CSSC[C@@H](N)CCSC)Cc1ccccc1.O=CO (stereo partly drawn)
Mus musculus [9]
  Activity: 58%
Mus musculus [14]
  Activity: 35%
Mus musculus [10]
  Activity: 97%
Mus musculus [15]
  Activity: Dose-dependent effect
  ED50: 16 mg/kg
Mus musculus [16]
  Time: <40 min
Mus musculus [17]
  Activity: Dose-dependent effect
  ED50: 4.5 mg/kg
Mus musculus [18]
  Activity: inactive
Mus musculus [3]
  Activity: 78%
Mus musculus [6]
  Activity: 58%
Mus musculus [7]
  Activity: 28%
Mus musculus [8]
  Activity: 7%
Mus musculus [19]
  ED50: 133 mg/kg
Mus musculus [20]
  Time: <1 h
Rattus norvegicus [21]
  Activity: tde
Rattus norvegicus [22]
  Activity: 10%
Mus musculus [4]
  Activity: 41%
Mus musculus [5]
  Activity: 41%
Mus musculus [23]
  Activity: 51%
Mus musculus [24]
  Activity: Active
Rattus norvegicus [25]
  Drug metabolism: 98%
Rattus norvegicus [26]
  Emax at 20 mg/kg: 40%

## CSCC[C@H](N)CSSCC(Cc1ccsc1)C(=O)N[C@@H](C)C(=O)OC(COC(C)=O)COC(C)=O (stereo partly drawn)
Mus musculus [9]
  Activity: 40%

## CCC(=O)OC(OC(=O)CNC(=O)[C@@H](CSSC[C@@H](N)CCSC)Cc1ccccc1)C(C)C (stereo partly drawn)
Mus musculus [6]
  Activity: 32%
Mus musculus [7]
  Activity: 24%
Mus musculus [8]
  Activity: 8%

## C[S+]([O-])CC[C@H](N)CSSC[C@@H](Cc1ccccc1)C(=O)NCC(=O)O (stereo partly drawn)
Mus musculus [12]
  Activity: inactive
Mus musculus [13]
  Activity: inactive

## CSCC[C@H](N)CSSC[C@@H](Cc1ccccc1)C(=O)N[C@H](C(=O)O)[C@@H](C)O
Mus musculus [12]
  Activity: inactive
Mus musculus [13]
  Activity: inactive

## CCOC(=O)OC(OC(=O)CNC(=O)[C@@H](CSSC[C@@H](N)CCSC)Cc1ccccc1)C1CCCCC1 (stereo partly drawn)
Mus musculus [6]
  Activity: 17%
Mus musculus [7]
  Activity: 3%
Mus musculus [8]
  Activity: 8%

## CSCC[C@H](N)CSSCC(Cc1ccsc1)C(=O)N[C@@H](C)C(=O)OC[C@H](COC(C)=O)OC(C)=O (stereo partly drawn)
Mus musculus [9]
  Activity: 29%

## CSCC[C@H](N)CSSCC(Cc1ccsc1)C(=O)N[C@@H](C)C(=O)OC(CO)CO (stereo partly drawn)
Mus musculus [9]
  Activity: 22%
